ChEMBL document CHEMBL3580553, “Potent and Nontoxic Chemosensitizer of P-Glycoprotein-Mediated Multidrug Resistance in Cancer: Synthesis and Evaluation of Methylated Epigallocatechin, Gallocatechin, and Dihydromyricetin Derivatives” (J Med Chem, 2015)
Activity calls are given as the source filed them. The rule behind the calls is not given here.

What was measured:
[1] = target: Multidrug resistance-associated protein 1 (Homo sapiens, UniProt P33527); assay: Modulation of MRP1 (unknown origin) transfected in human 2008/MRP1 cells assessed as potentiation of doxorubicin-induced cytotoxicity measured as doxorubicin IC50 at 1 uM after 5 days by MTS assay relative to doxorubicin alone treated cell; type: cell-based; settings: 2008/mrp1, 120 h
Summary of the method: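 After 5 days at 37 °C, viability was read by MTS. Doxorubicin IC50 came from nonlinear regression, and RF = IC50 without/with modulator. Parental 2008/P cells served as reference. N = 2−4, triplicates, mean ± SEM.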

[2] = Cytotoxicity against human MDA435/LCC6MDR cells after 3 days by MTS assay; type: functional, cell-based; settings: 72 h
[3] = target: T1, Broad substrate specificity ATP-binding cassette transporter ABCG2 (Homo sapiens, UniProt Q9UNQ0); assay: Modulation of BCRP (unknown origin) transfected in human HEK293/R2 cells assessed as potentiation of topotecan-induced cytotoxicity measured as topotecan IC50 at 1 uM after 5 days by MTS assay relative to topotecan alone treated cell; type: cell-based; settings: hek293/r2, 120 h
T1 sequence (Q9UNQ0 whole entry): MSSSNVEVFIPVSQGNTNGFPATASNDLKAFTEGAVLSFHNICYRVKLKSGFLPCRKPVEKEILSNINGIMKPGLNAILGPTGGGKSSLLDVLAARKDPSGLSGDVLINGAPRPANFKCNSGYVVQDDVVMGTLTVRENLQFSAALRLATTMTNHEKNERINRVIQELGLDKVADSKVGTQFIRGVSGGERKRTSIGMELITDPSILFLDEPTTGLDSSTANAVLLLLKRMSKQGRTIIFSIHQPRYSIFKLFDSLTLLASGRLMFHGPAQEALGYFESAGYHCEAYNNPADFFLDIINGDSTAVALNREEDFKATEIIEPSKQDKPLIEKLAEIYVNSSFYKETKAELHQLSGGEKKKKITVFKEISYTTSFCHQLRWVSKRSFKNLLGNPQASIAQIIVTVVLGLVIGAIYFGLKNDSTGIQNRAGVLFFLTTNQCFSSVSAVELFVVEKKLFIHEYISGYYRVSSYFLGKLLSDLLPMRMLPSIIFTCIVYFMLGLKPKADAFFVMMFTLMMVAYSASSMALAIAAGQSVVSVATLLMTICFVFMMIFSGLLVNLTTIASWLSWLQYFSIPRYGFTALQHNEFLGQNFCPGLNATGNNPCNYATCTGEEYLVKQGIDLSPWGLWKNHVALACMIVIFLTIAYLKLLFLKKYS
Summary of the method: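 Incubated 5 days at 37 °C; viability by MTS. Topotecan IC50 came from nonlinear regression, and RF = IC50 without/with modulator. Empty-vector HEK293/pcDNA3.1 served as reference. N = 2−4, triplicates, mean ± SEM.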

[4] = Selectivity index, ratio of IC50 for mouse […] cells to EC50 for modulation of P-gp (unknown origin) transfected in human MDA435/LCC6MDR cells assessed as reversing paclitaxel resistance; parameters: species or system L929
L929 = assay: Cytotoxicity against mouse L929 cells after 3 days by MTS assay; type: cell-based; settings: L929, 72 h
[5] = Cytotoxicity against human LCC-6 cells after 3 days by MTS assay; type: functional, cell-based; settings: LCC-6, 72 h
[6] = target: T2, ATP-dependent translocase ABCB1 (Homo sapiens, UniProt P08183); assay: Modulation of P-gp (unknown origin) transfected in human MDA435/LCC6MDR cells assessed as reversible of paclitaxel resistance measured as IC50 for paclitaxel at 1 uM after 5 days by CellTiter 96 Aqueous assay relative to PTX alone treated cell; type: cell-based; settings: 120 h
[7] = Modulation of P-gp (unknown origin) transfected in human MDA435/LCC6MDR cells assessed as reversible of paclitaxel resistance measured as IC50 for paclitaxel at 1 uM after 5 days by CellTiter 96 Aqueous assay
[8] = target: T2, ATP-dependent translocase ABCB1; assay: Modulation of P-gp (unknown origin) transfected in human MDA435/LCC6MDR cells assessed as induction of intracellular doxorubicin accumulation at 2 uM after 150 mins by spectrofluorometric analysis relative to control; type: cell-based; settings: 2.5 h
Summary of the method: (§1)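 LCC6 or LCC6MDR cells (1 × 10⁶) incubated with 20 μM DOX plus 2 μM modulator, 150 min at 37 °C; 0.2% DMSO as negative control; cells washed in cold PBS, lysed in 0.75 M HCl/0.2% Triton X-100 in isopropanol; supernatant DOX fluorescence read by spectrofluorometry.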

LCC6MDR (human) = assay: Inhibition of P-gp-mediated doxorubicin efflux in human LCC6MDR cells measured at 1.5 uM after 30 to 150 mins by spectrofluorometry relative to control
Homo sapiens [9] = species: Homo sapiens; assay: Modulation of P-gp (unknown origin) transfected in human MDA435/LCC6MDR cells assessed as restoration of intracellular doxorubicin accumulation at 3 uM after 150 mins by spectrofluorometric analysis relative to parental cells; type: cell-based
Summary of the method: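 LCC6MDR cells with 20 μM DOX and modulator at 0, 0.05, 0.1, 0.5, 1, 3 or 8 μM; cells lysed and intracellular DOX measured by spectrofluorometry. N = 2–5 independent experiments, mean ± SEM.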

LCC-6 [10] = assay: Effect on doxorubicin efflux in human LCC-6 cells measured at 1.5 uM after 30 to 150 mins by spectrofluorometry relative to control; type: functional, cell-based
Summary of the method: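 Efflux: LCC6 or LCC6MDR cells preloaded with 20 μM DOX 1 h at 37 °C, washed in PBS, resuspended in DMEM ± 1.5 μM modulator; samples at 0, 30, 60, 90, 120, 150 min chilled on ice; intracellular DOX by spectrofluorometry. DMSO control; N = 3–4, mean ± SEM.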

Homo sapiens [11] = species: Homo sapiens; assay: Modulation of P-gp (unknown origin) transfected in human MDA435/LCC6MDR cells assessed as restoration of intracellular doxorubicin accumulation after 150 mins by spectrofluorometric analysis relative to parental cells; type: cell-based; summary of the method: as §1
[12] = Drug uptake in human LCC-6 cells at 20 uM after 150 mins by spectrofluorometry; type: ADME, cell-based; settings: lcc-6, 2.5 h
Summary of the method: (§2)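 LCC6 or LCC6MDR cells (3 × 10⁶) incubated with 20 or 200 μM compound or DOX, 37 °C, 150 min. Compound: pellet extracted with methanol, supernatant by reversed-phase C18 HPLC, methanol eluent, 1 mL/min, UV detection at 308 or 270 nm. DOX: lysis buffer, fluorescence by spectrofluorometer. N = 2–3, mean ± SEM.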

[13] = P-gp (unknown origin)- mediated durg uptake in human MDA435/LCC6MDR cells at 20 uM after 150 mins by spectrofluorometry relative to control; type: ADME, cell-based; settings: 2.5 h; summary of the method: as §2
[14] = Drug uptake in human LCC-6 cells at 200 uM after 150 mins by spectrofluorometry; type: ADME, cell-based; settings: lcc-6, 2.5 h; summary of the method: as §2
[15] = P-gp (unknown origin)- mediated durg uptake in human MDA435/LCC6MDR cells at 200 uM after 150 mins by spectrofluorometry relative to control; type: ADME, cell-based; settings: 2.5 h, in the assay text read “by HPLC” for “by spectrofluorometry”; summary of the method: as §2
[16] = target: T2, ATP-dependent translocase ABCB1; assay: Modulation of P-gp (unknown origin) transfected in human MDA435/LCC6MDR cells assessed as reversible of paclitaxel resistance measured as IC50 for paclitaxel at 10 uM after 5 days by CellTiter 96 Aqueous assay relative to PTX alone treated cell; type: cell-based; settings: 120 h
Summary of the method: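 They were held 5 days at 37 °C and viability read by CellTiter 96 AQueous (MTS). […] RF = IC50 of PTX without modulator / IC50 with modulator.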

LCC-6 [17] = assay: Effect on doxorubicin influx in human LCC-6 cells measured at 1.5 uM after 30 to 150 mins by spectrofluorometry relative to control; type: functional, cell-based
[18] = Drug uptake in human LCC-6 cells at 20 uM after 150 mins by spectrofluorometry relative to P-gp expressing cells; type: ADME, cell-based; settings: lcc-6, 2.5 h; summary of the method: as §2

Multidrug resistance-associated protein 1, sequence (P33527 whole entry): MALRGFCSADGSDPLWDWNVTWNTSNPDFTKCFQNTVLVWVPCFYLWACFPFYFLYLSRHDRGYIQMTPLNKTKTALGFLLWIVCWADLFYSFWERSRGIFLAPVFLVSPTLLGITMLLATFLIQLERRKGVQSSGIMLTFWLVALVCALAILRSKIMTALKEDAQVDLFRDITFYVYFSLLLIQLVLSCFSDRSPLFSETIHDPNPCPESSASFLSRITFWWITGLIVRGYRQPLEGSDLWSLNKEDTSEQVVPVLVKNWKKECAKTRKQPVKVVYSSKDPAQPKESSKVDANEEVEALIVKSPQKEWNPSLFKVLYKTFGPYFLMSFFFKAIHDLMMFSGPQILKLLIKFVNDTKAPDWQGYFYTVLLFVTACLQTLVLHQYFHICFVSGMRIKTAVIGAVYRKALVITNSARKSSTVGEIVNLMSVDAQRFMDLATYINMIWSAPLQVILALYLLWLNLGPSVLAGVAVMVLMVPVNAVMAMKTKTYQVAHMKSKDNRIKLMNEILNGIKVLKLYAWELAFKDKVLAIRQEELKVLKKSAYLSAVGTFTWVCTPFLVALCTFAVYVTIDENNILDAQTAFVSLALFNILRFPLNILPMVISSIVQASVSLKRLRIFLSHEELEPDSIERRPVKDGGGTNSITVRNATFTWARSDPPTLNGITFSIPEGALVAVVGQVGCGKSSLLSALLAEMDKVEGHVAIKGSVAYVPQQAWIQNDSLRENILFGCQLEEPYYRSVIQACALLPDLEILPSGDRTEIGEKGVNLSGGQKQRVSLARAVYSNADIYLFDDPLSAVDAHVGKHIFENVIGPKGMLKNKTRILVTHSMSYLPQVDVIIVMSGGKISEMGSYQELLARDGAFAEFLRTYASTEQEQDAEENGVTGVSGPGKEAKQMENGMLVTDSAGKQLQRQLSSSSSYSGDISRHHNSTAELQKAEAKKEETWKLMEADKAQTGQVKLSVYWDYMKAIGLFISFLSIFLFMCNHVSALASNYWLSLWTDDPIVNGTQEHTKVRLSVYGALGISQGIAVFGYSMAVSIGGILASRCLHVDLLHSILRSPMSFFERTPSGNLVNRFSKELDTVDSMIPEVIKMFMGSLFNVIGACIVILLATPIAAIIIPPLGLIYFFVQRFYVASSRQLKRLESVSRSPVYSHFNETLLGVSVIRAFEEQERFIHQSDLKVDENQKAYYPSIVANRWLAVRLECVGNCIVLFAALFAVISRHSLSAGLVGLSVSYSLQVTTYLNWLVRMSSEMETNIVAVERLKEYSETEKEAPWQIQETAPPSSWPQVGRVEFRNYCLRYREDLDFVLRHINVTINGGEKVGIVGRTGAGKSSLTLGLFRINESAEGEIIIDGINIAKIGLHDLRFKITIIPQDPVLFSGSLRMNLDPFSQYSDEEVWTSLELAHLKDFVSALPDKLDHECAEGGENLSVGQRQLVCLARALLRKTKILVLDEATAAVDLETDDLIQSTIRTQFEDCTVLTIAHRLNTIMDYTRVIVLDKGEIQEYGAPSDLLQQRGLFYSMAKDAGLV
T2 sequence (P08183 whole entry): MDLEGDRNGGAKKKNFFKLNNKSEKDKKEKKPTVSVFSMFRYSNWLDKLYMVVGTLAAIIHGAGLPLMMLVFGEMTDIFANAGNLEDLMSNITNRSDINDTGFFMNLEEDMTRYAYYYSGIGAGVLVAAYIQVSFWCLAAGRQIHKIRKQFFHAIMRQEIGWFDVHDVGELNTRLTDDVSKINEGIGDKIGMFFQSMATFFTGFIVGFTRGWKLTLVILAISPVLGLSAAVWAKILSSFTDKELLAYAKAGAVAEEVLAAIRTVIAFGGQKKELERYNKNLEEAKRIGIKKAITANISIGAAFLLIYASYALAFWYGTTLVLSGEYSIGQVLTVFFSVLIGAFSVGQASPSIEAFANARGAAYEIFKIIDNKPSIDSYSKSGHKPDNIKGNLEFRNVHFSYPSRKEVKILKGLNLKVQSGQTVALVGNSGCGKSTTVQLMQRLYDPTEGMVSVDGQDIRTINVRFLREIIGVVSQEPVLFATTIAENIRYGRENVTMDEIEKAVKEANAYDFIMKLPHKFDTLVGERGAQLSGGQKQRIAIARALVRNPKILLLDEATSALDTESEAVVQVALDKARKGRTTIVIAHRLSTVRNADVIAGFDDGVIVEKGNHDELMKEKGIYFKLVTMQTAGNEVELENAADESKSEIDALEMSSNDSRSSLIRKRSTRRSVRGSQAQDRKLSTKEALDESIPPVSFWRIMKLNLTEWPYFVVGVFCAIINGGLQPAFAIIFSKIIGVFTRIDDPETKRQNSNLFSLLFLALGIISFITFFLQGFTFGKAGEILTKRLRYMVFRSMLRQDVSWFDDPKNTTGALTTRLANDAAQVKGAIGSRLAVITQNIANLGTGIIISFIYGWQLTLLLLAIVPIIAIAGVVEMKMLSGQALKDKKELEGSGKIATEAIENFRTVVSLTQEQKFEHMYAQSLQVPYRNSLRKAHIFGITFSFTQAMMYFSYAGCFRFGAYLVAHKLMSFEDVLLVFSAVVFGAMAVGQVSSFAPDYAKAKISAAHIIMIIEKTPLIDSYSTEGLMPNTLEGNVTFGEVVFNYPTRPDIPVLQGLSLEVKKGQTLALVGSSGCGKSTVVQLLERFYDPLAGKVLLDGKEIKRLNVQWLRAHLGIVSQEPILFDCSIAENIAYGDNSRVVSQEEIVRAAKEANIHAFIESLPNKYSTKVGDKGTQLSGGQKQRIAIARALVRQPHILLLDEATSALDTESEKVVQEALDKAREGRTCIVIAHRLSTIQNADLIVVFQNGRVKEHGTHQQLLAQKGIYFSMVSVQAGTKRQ

Row | Structure (SMILES) | Ratio [1] | IC50 [2] [µM] | Ratio [3] | Ratio IC50/EC50 [4] | IC50 (L929) [µM] | IC50 [5] [µM] | Ratio [6] | IC50 [7] [µM] | further results
1 | COc1cc(OC)c2c(c1)O[C@H](c1cc(OC)c(OC)c(OC)c1)[C@@H](OC(=O)c1ccc(F)c(NC(=O)c3ccc(OC)c(OC)c3)c1)C2 | 2.6 | > 100 | 10.4 | >585 | > 100 | > 100 | 31.4 | 0.0046 | 
2 | COc1cc(OC)c2c(c1)O[C@H](c1cc(OC)c(OC)c(OC)c1)[C@H](OC(=O)c1ccc(F)c(NC(=O)c3cc(OC)c(OC)c(OC)c3)c1)C2 | 0.9 | > 100 | 2.3 | >467 | > 100 | > 100 | 43.8 |  | fold change (FC) [8]: 2.7; inhibition (LCC6MDR (human)): Active; Activity (Homo sapiens [9]): Active; Activity (LCC-6 [10]): inactive
3 | COc1ccc(CCN(C)CCCC(C#N)(c2ccc(OC)c(OC)c2)C(C)C)cc1OC (configuration not stated) |  |  |  |  |  |  |  |  | Activity (Homo sapiens [11]): Dose-dependent effect; Activity (Homo sapiens [9]): Active
4 | COc1cc(OC)c2c(c1)O[C@H](c1cc(OC)c(OC)c(OC)c1)[C@@H](OC(=O)c1ccc(F)c(NC(=O)c3cc(OC)c(OC)c(OC)c3)c1)C2 | 2.6 | > 100 | 12.3 | >714 | > 100 | > 100 | 53.6 | 0.0027 | Drug uptake [12]: Active; Drug uptake [13]: Not Active; Drug uptake [14]: Active; Drug uptake [15]: Not Active
5 | COc1cc(OC)c2c(c1)O[C@H](c1cc(OC)c(OC)c(OC)c1)[C@@H](OC(=O)c1ccc(F)c(NC(=O)/C=C/c3cc(OC)c(OC)c(OC)c3)c1)C2 |  | > 100 |  | >444 | > 100 | > 100 | 34.4 | 0.0042 | 
6 | COc1cc(OC)c2c(c1)O[C@H](c1cc(OC)c(OC)c(OC)c1)[C@@H](OC(=O)c1ccc(F)c(NC(=O)/C=C/c3ccc(OC)c(OC)c3)c1)C2 |  | > 100 |  | >357 | > 100 | > 100 | 21.9 |  | 
7 | O=C(O[C@@H]1Cc2c(O)cc(O)cc2O[C@@H]1c1cc(O)c(O)c(O)c1)c1cc(O)c(O)c(O)c1 [EPIGALOCATECHIN GALLATE] |  | 56 |  |  | 82.3 | 69.1 | 1.2 |  | Ratio [16]: 1.2
8 | COc1cc(OC)c2c(c1)O[C@H](c1cc(OC)c(OC)c(OC)c1)[C@H](OC(=O)/C=C/c1cc(OC)c(OC)c(OC)c1)C2 |  | > 100 |  |  | > 100 | > 100 |  |  | Activity (LCC-6 [17]): inactive; fold change (FC) [8]: 2.7; Drug uptake [12]: Active; Drug uptake [13]: Not Active; inhibition (LCC6MDR (human)): Active; Drug uptake [14]: Active; Activity (Homo sapiens [11]): Dose-dependent effect; Drug uptake [15]: Not Active; Activity (Homo sapiens [9]): Active; Activity (LCC-6 [10]): inactive
9 | COc1cccc2c1C(=O)c1c(O)c3c(c(O)c1C2=O)C[C@@](O)(C(=O)CO)C[C@@H]3O[C@H]1C[C@H](N)[C@H](O)[C@H](C)O1 [DOXORUBICIN] |  |  |  |  |  |  |  |  | Drug uptake [18]: Active
10 | COc1cc(OC)c2c(c1)O[C@H](c1cc(OC)c(OC)c(OC)c1)[C@H](OC(=O)/C=C/c1ccc(OC)c(OC)c1)C2 |  | > 100 |  | >638 | > 100 | > 100 | 16.6 |  | 
11 | COc1cc(OC)c2c(c1)O[C@H](c1cc(OC)c(OC)c(OC)c1)[C@H](OC(=O)c1cc(OC)c(OC)c(OC)c1)C2 |  | > 100 |  |  | > 100 | > 100 | 6.9 | 0.021 | 
12 | COc1cc(OC)c2c(c1)O[C@H](c1cc(OC)c(OC)c(OC)c1)[C@@H](OC(=O)/C=C/c1ccc(OC)c(OC)c1)C2 |  | > 100 |  |  | > 100 | > 100 | 12.3 | 0.0118 | 
13 | COc1cc(OC)c2c(c1)O[C@H](c1cc(OC)c(OC)c(OC)c1)[C@H](OC(=O)c1ccc(F)c(NC(=O)c3ccc(OC)c(OC)c3)c1)C2 | 0.8 | > 100 | 2.7 | >698 | > 100 | > 100 | 48.2 |  | fold change (FC) [8]: 2.5; Activity (Homo sapiens [11]): Dose-dependent effect
